According to publication PMC5503496 (Drug Design, Development and Therapy, 2017):
“Also recorded” adds a separate entry of the source.

Columns and labels:
mushroom tyrosinase = mushroom tyrosinase (Agaricus bisporus, UniProt C7FF04); experiment: Kinetic analysis of the inhibition of tyrosinase; format: biochemical; settings: Lineweaver-Burk plots, L-DOPA
[1] = system: melanin contents in zebrafish embryos; experiment: Determination of melanin contents in zebrafish; format: in vivo, zebrafish (Danio rerio); settings: 50 µM, 72 hpf
[2] = system: pigmentation of zebrafish; experiment: In vivo depigmentation assay in zebrafish; design: species or system zebrafish (Danio rerio); settings: zebrafish embryos, 50 µM, 9 to 72 hpf
Outline: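 Synchronized embryos from wild-type adults (kept at 28.5°C, 14 h light/10 h dark) were placed 2–3 per well in E3 medium (NaCl 5 mM, KCl 0.17 mM, CaCl2 0.33 mM, MgSO4 0.33 mM). […] Dechorionated embryos were anesthetized with MS-222, mounted in 1% methyl cellulose and photographed by stereomicroscope. Pigmentation was quantified by pixel measurement.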

Chain of mushroom tyrosinase (C7FF04 1-392 limits assumed): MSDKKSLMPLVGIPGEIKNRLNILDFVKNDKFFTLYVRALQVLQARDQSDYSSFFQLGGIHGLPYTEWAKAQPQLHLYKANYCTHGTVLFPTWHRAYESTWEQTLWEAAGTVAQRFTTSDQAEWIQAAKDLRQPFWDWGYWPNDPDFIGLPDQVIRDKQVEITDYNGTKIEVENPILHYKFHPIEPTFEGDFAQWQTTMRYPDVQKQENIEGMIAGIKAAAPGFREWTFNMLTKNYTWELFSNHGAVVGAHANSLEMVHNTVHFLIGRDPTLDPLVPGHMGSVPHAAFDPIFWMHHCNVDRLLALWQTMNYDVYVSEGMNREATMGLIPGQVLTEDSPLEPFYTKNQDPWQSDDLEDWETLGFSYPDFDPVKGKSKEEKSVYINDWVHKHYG

| Structure (SMILES) | Inhibition type (mushroom tyrosinase) | melanin contents [1] | pigmentation level (decreased to) [2] |
| --- | --- | --- | --- |
| Cc1ccc(C(C)C)cc1NC(=O)COC(=O)/C=C/c1ccccc1O [6b, 2-[2-methyl-5-(propan-2-yl)anilino]-2-oxoethyl (2E)-3-(2-hydroxyphenyl)prop-2-enoate] | mixed-type inhibition | – | – |
| O=c1cc(CO)occ1O [Kojic acid] | – | only slightly reduced the melanin contents | 24.2% |
| Cc1ccc(C(C)C)cc1NC(=O)COC(=O)c1ccc(O)cc1O [4c, 2-[2-methyl-5-(propan-2-yl)anilino]-2-oxoethyl 2,4-dihydroxybenzoate] | non-competitive inhibition; also recorded: non-competitively | – | – |
| Cc1ccc(C(C)C)cc1NC(=O)COC(=O)/C=C/c1ccccc1 [6a, 2-[2-methyl-5-(propan-2-yl)anilino]-2-oxoethyl (2E)-3-phenylprop-2-enoate] | mixed-type inhibition | – | – |
